According to PubChem BioAssay AID493070 (Broad Institute, 2011):
A number with no mark means an inactive call. Active and inactive are the calls of the source.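 The calls were made as follows: active = growth signal loss with fitted half-maximal concentration up to ten times the top valid dose; inconclusive = flat curve with 30 to 70% inhibition, or poor fit; inactive = the rest, including opposite-direction effects.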

test: C. albicans CaCi-2 growth inhibition, compound alone, dose response, counter-screen, Alamar Blue fluorescence, dry powder, set 5 (AID 493070); settings: 48 h; series mostly up to 26 µM; activity change, negative = inhibition: at the top concentration
Procedure, shortened: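 System – C. albicans CaCi-2 grown without fluconazole · Buffer or medium – RPMI synthetic defined medium · Dosing – test compound delivered to wells by pin transfer · Times – 48 h growth at 37 °C, 2 h dye step · Signal – Alamar Blue fluorescence at 1:200 final, excitation 544 nm, emission 590 nm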

Row | Structure (SMILES) | outcome | activity change, negative = inhibition
1 | CCN(CC)C(=O)Cn1c2ccccc2c2nc3n(c(=O)c21)CCS3 | inactive | –
2 | CCN(CC)C(=O)Cn1c2ccc(F)cc2c2nc3n(c(=O)c21)CCS3 | – | 3.09%
3 | O=C(Cn1c2ccccc2c2nc3n(c(=O)c21)CCS3)N1CCCCC1 | – | -12%
4 | COC(=O)Cn1c(-c2ccccc2)nc2ccccc21 | – | 0.011%
5 | COC(=O)Cn1nc(-c2ccc(Cl)cc2)c2ccccc21 | – | 0.372%
6 | O=C(O)Cn1nc(-c2ccccc2)c2ccccc21 | – | -0.226%
7 | COC(=O)Cn1nc(-c2ccccc2)c2ccccc21 | – | -4.87%
8 | COc1ccc2c(c1)c1nc3n(c(=O)c1n2CC(=O)N1CCC(C)CC1)CCS3 | – | 0.019% [at 2.6 µM]
9 | CC1CCN(C(=O)Cn2c3ccc(F)cc3c3nc4n(c(=O)c32)CCCS4)CC1 | – | 1.51%
10 | COC(=O)Cn1nc(-c2ccc(C)cc2)c2ccccc21 | – | -1%
11 | O=C(Cn1c2ccccc2c2ccncc21)N1CCCCC1 | – | -14%
12 | O=c1c2[nH]c3ccc(F)cc3c2nc2n1CCS2 | – | 1.87%
13 | O=C(Cn1c2ccccc2c2nc3n(c(=O)c21)CCS3)N1CCOCC1 | – | -2.95%
14 | O=C(Cn1c2ccccc2c2nc3n(c(=O)c21)CCS3)N1CCCC1 | inactive | –
15 | N#Cc1cccc(N2CCN(C(=O)c3ccc(Cl)cc3)CC2)n1 | – | -1.78%
16 | O=C(Cn1c2ccccc2c2nc3n(c(=O)c21)CCS3)NCCc1ccc(Cl)cc1 | – | 2.63%
17 | COc1ccc(NC(=O)Cn2c3ccccc3c3nc4n(c(=O)c32)CCS4)cc1 | – | -4.77%
18 | CC1CCN(C(=O)Cn2c3ccccc3c3nc4n(c(=O)c32)CCS4)CC1 | – | 2.14%
19 | O=C(Cn1c2ccc(F)cc2c2nc3n(c(=O)c21)CCS3)N1CCCC1 | – | 2.6%
20 | O=c1c2[nH]c3ccccc3c2nc2n1CCS2 | – | 1.63%
21 | O=C(Cn1c2ccc(F)cc2c2nc3n(c(=O)c21)CCS3)N1CCCCCC1 | – | -9.37%
22 | COc1ccc2c(c1)c1nc3n(c(=O)c1n2CC(=O)N1CCC(Cc2ccccc2)CC1)CCS3 | – | 2.34%
23 | CC1CCN(C(=O)Cn2c3ccccc3c3nc4n(c(=O)c32)CCCS4)CC1 | – | 1.1%
24 | O=C(Cn1c2ccc(F)cc2c2nc3n(c(=O)c21)CCS3)N1CCCCC1 | – | -3.59%
25 | O=C(Cn1c2ccccc2c2nc3n(c(=O)c21)CCCS3)c1ccc(F)cc1 | – | 2.75%
